# From PubChem BioAssay AID1381 (University of Pittsburgh Molecular Library Screening Center, 2008)
# Out of some 220,000 compounds screened, about 1,000 (0.45%) were called active.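 How the source made its calls: active means plate z-score of nuclear minus cytoplasmic receptor signal below a set negative limit, without overly bright fluorescence or cell loss (cut at about -3.5 in these data, passing the limit was not always enough); inactive means the rest, inconclusive results apart.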 The list comes from a sample in which actives are over-represented; it also holds similar structures and randomly drawn compounds.
# Assay: inhibitors of GR-EGFP nuclear translocation, primary screen, dynein cargo transport inhibitor project, imaging, high-content, 3617.4 mouse cells (AID 1381)
# Settings: stimulated with dexamethasone, 1 µM
# How it was run: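 Buffer or medium – tet-free medium with charcoal-stripped serum · Signal – automated 10x imaging of fixed Hoechst-stained cells · Also added – dexamethasone agonist, 1.0 µM final, for 30 min · Incubation – induction 48 h, compound 1 h, agonist 30 min · Read-out – GR-EGFP nuclear translocation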
# [1] = measured here: cell count per field, at 50 µM
# [2] = measured here: cytoplasmic GR-EGFP intensity, at 50 µM, stronger effect = higher value
# [3] = measured here: nuclear GR-EGFP intensity, at 50 µM, stronger effect = lower value
# [4] = measured here: cell count per field, at 20 µM
# [5] = measured here: cytoplasmic GR-EGFP intensity, at 20 µM, stronger effect = higher value
# [6] = measured here: nuclear GR-EGFP intensity, at 20 µM, stronger effect = lower value
SMILES,"z-score (at 50 µM, stronger effect = lower value)",z-score [1],z-score [2],z-score [3],"z-score (at 20 µM, stronger effect = lower value)",z-score [4],z-score [5],z-score [6]
Cc1ccc(NC(=O)CN(C)Cc2ccc(F)cc2)c([N+](=O)[O-])c1,,,,,-0.244 (inactive),-0.235,-0.22,-0.284
COc1ccc(C(C#N)N2N=C(C)CC2(C)C)cc1 (stereo unspecified),,,,,-0.0116 (inactive),-0.511,-0.208,-0.808
Cc1ccc(S(=O)(=O)N(C)c2ccc(OCC(=O)NC3=NCCS3)cc2)cc1,,,,,0.77 (inactive),-1.53,0.171,1.46
CCc1cccc(NC(=O)CCC(=O)O)c1,,,,,0.674 (inactive),-0.0336,-0.309,-0.143
COC(=O)c1ccc(CSc2nnc(N)s2)o1,,,,,-0.747 (inactive),0.802,-0.292,-0.243
CC1=C/C(=N\OS(=O)(=O)c2ccccc2)C=CC1=O,-4.5 (active),-1.11,1.28,-2.71,,,,
Cc1ccccc1C(=O)Nc1ccc(N2CCCCCC2)cc1,,,,,-0.0609 (inactive),-0.96,0.105,0.497
Cc1ccc(S(=O)(=O)NC(=O)N2CCCN(Cc3ccc(F)cc3)CC2)cc1,,,,,-0.425 (inactive),0.12,-0.231,-0.245
COc1ccc(-c2csc3nc(-c4ccccc4F)oc(=O)c23)cc1OC,,,,,-3.75 (active),-0.574,0.603,-1.45
Cc1ccc(CN2CCN(Cc3ccc(OCCO)cc3)CC2CCO)o1 (stereo unspecified),,,,,0.361 (inactive),0.953,-0.289,-0.03
CCN(CC)C(=O)CSC1c2ccccc2C(=O)N1c1ccccc1 (stereo unspecified),,,,,2.73 (inactive),-1.62,-0.173,0.99
Cc1ccc(Cn2c(C)nc3c(c2=O)c2nc4ccccc4nc2n3Cc2ccco2)cc1,-4.55 (active),-0.433,0.482,-1.83,,,,
O=C(CCl)Nc1ccc(Sc2ccc(NC(=O)CCl)cc2)cc1,,,,,-2.59 (inactive),0.102,0.25,-1.01
O=C(Nc1ccn(Cc2ccccc2)n1)c1n[nH]c([N+](=O)[O-])c1Cl,,,,,1.15 (inactive),-1.23,-0.194,0.757
CC1(C)COC(c2cccn2Cc2ccccc2Cl)=N1,,,,,-0.905 (inactive),0.489,-0.115,0.38
COc1ccc(NC(=O)CN(Cc2ccccc2)S(C)(=O)=O)cc1OC,,,,,0.347 (inactive),-0.496,0.00823,0.254
COc1ccc(Cl)cc1CSc1ncn[nH]1,,,,,1 (inactive),-0.49,-0.24,0.812
O=C(Nc1ccc(Cl)cc1)c1ccsn1,,,,,1.02 (inactive),-1.19,-0.158,1.14
CCCn1c(SCC(=O)Nc2ccc(C)c(S(=O)(=O)N3CCOCC3)c2)n[nH]c1=O,,,,,1.09 (inactive),0.0169,-0.261,0.257
Nc1ncnc(Nc2cccc(Cl)c2Cl)n1,,,,,-1.6 (inactive),0.756,-0.225,-1.2
CCN(CC)S(=O)(=O)c1ccc2c3c(cccc13)C(=O)S2,-0.224 (inactive),0.583,-0.26,-0.962,,,,
CC(=O)Cn1ncc(N2CCOCC2)c(Br)c1=O,,,,,1.61 (inactive),-0.679,-0.251,0.837

SMILES,"z-score (at 50 µM, stronger effect = lower value)",z-score [1],z-score [2],z-score [3],"z-score (at 20 µM, stronger effect = lower value)",z-score [4],z-score [5],z-score [6]
COc1ccc(CS(=O)/C(Cl)=C(/Cl)C(=O)Nc2ccc(OC)nc2)cc1 (stereo unspecified),,,,,-5.17 (active),0.13,3.61,-2.19
O=C(NCCCN1CCCCC1)c1ccc2c(c1)NC(=O)C(N1CCOCC1)S2 (stereo unspecified),,,,,0.104 (inactive),-0.224,-0.224,-0.851
CCOC(=O)c1cnc2[nH]c3ccccc3n2c1=O,,,,,-0.506 (inactive),-0.246,0.0235,-0.197
C/C(=N\NC(=O)c1nc(C)cc(C)n1)c1ccccc1,,,,,1.7 (inactive),-1.78,0.199,1.06
COc1ccc(-c2noc(-c3cccc(OC)c3OC)n2)cc1OC,,,,,1.03 (inactive),-0.605,-0.0658,0.927
CCNC(=S)Nc1ccc(OC(F)(F)F)cc1,,,,,-0.827 (inactive),0.129,-0.313,0.232
COc1cccc(-c2ccc(SCC(=O)N3CCN(c4ccccc4)CC3)nn2)c1,,,,,1.32 (inactive),-1.03,-0.273,1.04
COC(=O)c1ccc(Sc2ccc(F)cc2)c(N)c1,,,,,0.257 (inactive),0.499,-0.377,0.132
O=C(NCCCN1CCOCC1)c1ccc([N+](=O)[O-])cc1[N+](=O)[O-],,,,,-0.163 (inactive),0.317,-0.243,0.0502
CCOC(=O)C(=CNc1cccc(C)n1)C(=O)OCC,,,,,0.995 (inactive),0.752,-0.214,0.879
COc1cc(OC)nc(S(C)(=O)=O)n1,,,,,0.268 (inactive),-0.196,-0.228,-0.13
CCN(CC)c1ccc2oc(=O)c(C)nc2c1,-4.98 (active),0.102,1.35,-2.69,,,,
CC(=O)NCC(=O)N1CCCC(C(=O)c2ccc3c4c(cccc24)CC3)C1 (stereo unspecified),,,,,0.368 (inactive),-0.117,-0.201,0.261
COC(=O)/C=C\C(=O)Nc1cccc([N+](=O)[O-])c1,,,,,-4.05 (active),-0.741,1.08,-2.26
O=C1c2ccccc2C(=O)N1Cc1cc(-c2ccccc2Cl)no1,,,,,-0.0385 (inactive),-0.0908,-0.215,0.196
COc1ccccc1NS(=O)(=O)N(C)C,,,,,-0.0864 (inactive),0.4,-0.101,0.17
O=c1oc(/C=C/c2ccccc2)nc2ccccc12,,,,,1.7 (inactive),-1.1,-0.0815,0.729
CCOc1ccccc1N1CCN(C(=O)COc2ccc3c(C)cc(=O)oc3c2)CC1,,,,,1.35 (inactive),-0.138,-0.356,0.787
Cc1cccc(-n2cc(CN3CCN(C(=O)c4ncn[nH]4)CC3)c(-c3cccc(F)c3)n2)c1,,,,,0.856 (inactive),-0.858,-0.164,0.386
Cc1cccc(Oc2c([N+](=O)[O-])c(=O)n(C)c3ccccc23)c1,,,,,-4.31 (active),0.72,0.943,-2.29
Cc1ccc(OCC(=O)Nc2cccc3c2CCCC3)cc1C,,,,,-0.29 (inactive),0.502,-0.193,-0.445
OCC(CO)(CO)NCc1ccc(-c2ccccc2)cc1,,,,,-0.998 (inactive),0.791,-0.231,-0.299
